In the library only some 2.8% were active in any assay of this set; here they are far more common.
Measles CPE: compounds protecting cells from measles virus cytopathic effect, primary screen, measles RdRp inhibitor project, single point, MLSMR library, absorbance. AID 841, 2007. Measles virus-infected cells, CPE protection. protection (pct of control), % at 4 µM. 140,000 compounds, 1.5% hits; in the data active means protection mostly above about 24%, no sharp cut-off; inactive means mostly below about 26%
Rad51 HR inh: human RAD51 strand exchange inhibitors, primary screen, biochemical, fluorescence | DNA repair protein RAD51 homolog 1 (Homo sapiens), Q06609 | hRad51 DNA strand exchange, fluorescence dequenching | inhibition, % at 10 µM | 200,000 compounds, 0.085% hits;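 active means inhibition above 40% at the single screening dose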;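 further: 0% = DMSO control wells and 100% = blanks with heterologous ssDNA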
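Test system: preformed human Rad51 ssDNA filaments; also added: Donor/quencher-labelled 47-bp dsDNA substrate; doses: 10 µM final, single point; times: 37 °C 15-min filament assembly, 30-min compound preincubation, 15-min exchange; detection: FRET fluorescence dequenching, excitation 485 nm, emission 520 nm; read-out basis: Fluorescence-based percent inhibition, control- and blank-normalised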
NPY Y1 blocker: NPY-Y1 receptor antagonists, primary screen, cell-based; Neuropeptide Y receptor type 1 (Homo sapiens), P25929; 200,000 compounds, 1% hits; AID 1040, 2008; inhibition, % at 3.6 µM; HEK293-CNG Y1 cells, membrane potential fluorescence; NPY at EC95, then isoproterenol;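 active means inhibition above the campaign mean inhibition of all tested compounds plus 3 SD, cut at about 20% in these data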;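 further: 0% = DMSO wells given NPY plus isoproterenol and 100% = isoproterenol alone without NPY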
Target sequence (P25929 whole entry, looked up): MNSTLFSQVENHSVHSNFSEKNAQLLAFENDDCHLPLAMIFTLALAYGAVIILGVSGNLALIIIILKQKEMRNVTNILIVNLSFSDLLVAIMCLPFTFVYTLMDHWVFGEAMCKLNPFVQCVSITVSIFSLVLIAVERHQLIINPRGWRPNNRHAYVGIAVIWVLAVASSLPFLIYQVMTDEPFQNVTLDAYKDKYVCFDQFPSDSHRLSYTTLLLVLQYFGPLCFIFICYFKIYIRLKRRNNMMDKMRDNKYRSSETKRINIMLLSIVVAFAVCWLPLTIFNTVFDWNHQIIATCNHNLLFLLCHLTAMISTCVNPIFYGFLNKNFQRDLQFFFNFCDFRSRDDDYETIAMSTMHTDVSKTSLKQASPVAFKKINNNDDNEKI
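Assay system: HEK293 Y1/CNG channel cell line; Doses: single compound dose of 3.6 µM, 0.4% DMSO; Timing: dye 3 h, compound 60 min room temperature, stimulation 45 min; Technique: Membrane-potential fluorescent dye readout; Measure: % inhibition of NPY effect.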
NPY-Y1 PAM-ag: NPY-Y1 receptor potentiators or agonists, primary screen, cell-based | Neuropeptide Y receptor type 1 (Homo sapiens), P25929 | NPY-Y1 expressing cells, potentiator/agonist activation | activation, % at 3.6 µM | 220,000 compounds, 0.37% hits | AID 1304, 2008; in the data active means activation above about 33%, passing the limit was not always enough;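 further: cells stimulated with NPY at EC10 then isoproterenol at EC100; 0% = low agonist plus stimulus and 100% = saturating agonist plus stimulus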
NPY-Y2 PAM-ag: NPY-Y2 potentiators or agonists, primary screen, cell-based. Neuropeptide Y receptor type 2 (Homo sapiens), P49146. cells expressing NPY-Y2, potentiator/agonist read-out. activation, % at 3.6 µM. 220,000 compounds, 0.45% hits. AID 1359, 2008; in the data active means activation above about 27%;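 further: cells stimulated with NPY near EC25 plus isoproterenol at EC100; 0% = vehicle plus submaximal agonist and 100% = vehicle plus saturating agonist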
NPY Y2 blocker: NPY-Y2 receptor antagonists, primary screen, cell-based | NPY-Y2 expressing cells, antagonist mode | inhibition, % at 2.7 µM | 140,000 compounds, 0.99% hits | AID 793, 2007; in the data active means inhibition above about 17%;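 further: 0% = vehicle with agonist challenge and 100% = reference antagonist with challenge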
NPY1 antag ctr: NPY-Y1 receptor antagonists, selectivity check, counter-screen for NPY-Y2 antagonist project, cell-based; AID 1256, 2008; inhibition, % at 3.6 µM; cell-based NPY-Y1 antagonism counterscreen; 710 compounds, 19% hits; shares compounds with NPY Y2 blocker; in the data active means inhibition above about 20%;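 further: cells challenged with NPY then isoproterenol with cAMP sensed through a CNG channel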
NPY-Y2 ant conf: NPY-Y2 receptor antagonists, retest of hits, confirmation, HEK293-CNG cells, membrane potential fluorescence, triplicate | shares compounds with NPY Y2 blocker | HEK293 NPY-Y2 CNG channel | inhibition, % at 2.8 µM | 710 compounds, 32% hits | AID 1257, 2008;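 active means mean inhibition of triplicate wells above the hit cutoff set in the primary screen, cut at about 17% in these data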;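 further: 0% = DMSO with NPY challenge and 100% = BIIE0246 high control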
Active calls of the source: *.

CN1C[C@H](CNC(=O)OCc2ccccc2)C[C@@H]2c3cccc4c3c(cn4C)C[C@H]21 was read as Measles CPE 3, Rad51 HR inh -24, NPY Y1 blocker 15, NPY-Y1 PAM-ag -32, NPY-Y2 PAM-ag -5, NPY Y2 blocker 18*, NPY1 antag ctr 7 and NPY-Y2 ant conf 14.
COc1ccc(C2NCc3ccc4c(c3-n3cccc32)OCO4)cc1O (stereo not given) was read as Measles CPE 8, Rad51 HR inh 4, NPY Y1 blocker 18, NPY-Y1 PAM-ag -34, NPY-Y2 PAM-ag -27, NPY Y2 blocker 19*, NPY1 antag ctr 21* and NPY-Y2 ant conf 37*.
Screening O=C(c1cccs1)c1cn(Cc2ccccc2Cl)c2ccccc12 returned Measles CPE 26, Rad51 HR inh -5, NPY Y1 blocker 16, NPY-Y1 PAM-ag -31, NPY-Y2 PAM-ag -11, NPY Y2 blocker 19*, NPY1 antag ctr 21* and NPY-Y2 ant conf 16.
For CN1/C(=C\C=Nc2ccccc2)C(C)(C)c2ccccc21 the results were Measles CPE 9, Rad51 HR inh 8, NPY Y1 blocker 4, NPY-Y1 PAM-ag 15, NPY-Y2 PAM-ag 9 and NPY Y2 blocker 4.
COc1cccc(C2=NOC(C(=O)N3CCC4(CC3)OCCO4)C2)c1 (stereo not given) was read as Measles CPE 11, Rad51 HR inh 87*, NPY Y1 blocker 2, NPY-Y1 PAM-ag 4, NPY-Y2 PAM-ag 7 and NPY Y2 blocker -1.
Screening CN1/C(=C\C=C\C2=[N+](C)c3ccc4ccccc4c3C2(C)C)C(C)(C)c2ccccc21 returned Measles CPE 2, Rad51 HR inh 36, NPY Y1 blocker active, NPY-Y1 PAM-ag -558, NPY-Y2 PAM-ag -329 and NPY Y2 blocker active.
`CCCC/C(C)=C/[C@@H](NP(=O)(c1ccccc1)c1ccccc1)c1ccccc1` gave Measles CPE 9, Rad51 HR inh -2, NPY Y1 blocker 14, NPY-Y1 PAM-ag -31, NPY-Y2 PAM-ag -8, NPY Y2 blocker 27*, NPY1 antag ctr 23* and NPY-Y2 ant conf 20*.
Screening COc1cc(OC)cc(-n2nc(C(=O)N3CCC4(CC3)OCCO4)c3ccccc3c2=O)c1 returned Measles CPE 52*, Rad51 HR inh -2, NPY Y1 blocker 4, NPY-Y1 PAM-ag -11, NPY-Y2 PAM-ag -4 and NPY Y2 blocker 1.
For CCCCCSc1cc(OC)c(CCN)cc1OC the results were Measles CPE 3, Rad51 HR inh -6, NPY Y1 blocker -4, NPY-Y1 PAM-ag 53*, NPY-Y2 PAM-ag 27 and NPY Y2 blocker 3.
Screening COc1cc2c(cc1OC)CN(c1ccc([N+](=O)[O-])c(C(F)(F)F)c1)CC2 returned Measles CPE 17, Rad51 HR inh 5, NPY Y1 blocker 0, NPY-Y1 PAM-ag 6, NPY-Y2 PAM-ag 5 and NPY Y2 blocker 0.
For Cc1cccc(OP(=O)(NCc2ccccc2)Oc2cccc(C)c2)c1 the results were Measles CPE 7, Rad51 HR inh 7, NPY Y1 blocker 7, NPY-Y1 PAM-ag -21, NPY-Y2 PAM-ag -9, NPY Y2 blocker 19*, NPY1 antag ctr 18 and NPY-Y2 ant conf 6.
CCC(=NCCC(c1ccccc1)c1ccccc1)c1c(O)n(C)c(=O)n(C)c1=O was read as Measles CPE 8, Rad51 HR inh -1, NPY Y1 blocker -1, NPY-Y1 PAM-ag 8, NPY-Y2 PAM-ag 16, NPY Y2 blocker 24*, NPY1 antag ctr 16 and NPY-Y2 ant conf 27*.
For O=C(CNC(=O)c1cccc(Cl)c1)Nc1ccc(Br)cc1C(=O)c1ccccc1 the results were Measles CPE 13, Rad51 HR inh -1, NPY Y1 blocker 18, NPY-Y1 PAM-ag -38, NPY-Y2 PAM-ag -3, NPY Y2 blocker 23*, NPY1 antag ctr 12 and NPY-Y2 ant conf 13.
Cn1c(O)c(C(=O)c2ccccc2)c(=O)n(C)c1=O was read as Measles CPE 4, Rad51 HR inh -10, NPY Y1 blocker -1, NPY-Y1 PAM-ag 4, NPY-Y2 PAM-ag -10 and NPY Y2 blocker 0.
`CCCCCP(=O)(O)c1ccccc1` gave Measles CPE 6, Rad51 HR inh -1, NPY Y1 blocker -1, NPY-Y1 PAM-ag -21, NPY-Y2 PAM-ag 0 and NPY Y2 blocker -3.
For COc1cccc(C2(C#N)CCN(C)CC2)c1 the results were Rad51 HR inh 12, NPY Y1 blocker 3, NPY-Y1 PAM-ag -6 and NPY-Y2 PAM-ag 4.
Screening CCC1(C(=O)c2ccc(C)cc2)C2c3ccccc3OC(=O)C21C(=O)O (stereo not given) returned Rad51 HR inh -21, NPY-Y1 PAM-ag -10 and NPY-Y2 PAM-ag 1.
Screening Clc1ccc(COC(Cn2ccnc2)c2ccc(Cl)cc2Cl)cc1 (stereo not given) returned Measles CPE 3, Rad51 HR inh -2, NPY Y1 blocker 15, NPY-Y1 PAM-ag -47, NPY-Y2 PAM-ag 0, NPY Y2 blocker 22*, NPY1 antag ctr 19 and NPY-Y2 ant conf 18*.
For O=C(C1CC(c2ccc(Cl)c(Cl)c2)=NO1)N1CCC2(CC1)OCCO2 (stereo not given) the results were Measles CPE 3, Rad51 HR inh -10, NPY Y1 blocker 3, NPY-Y1 PAM-ag -28, NPY-Y2 PAM-ag -13 and NPY Y2 blocker 4.
COC(=O)C1=C(c2cc3ccccc3o2)C[C@@H]2CC[C@H]1N2C(=O)N1CCOCC1 was read as Rad51 HR inh -1.
For CCOc1ccccc1C1SCC(=O)Nc2c1c(=O)[nH]n2C(CC)CC (stereo not given) the results were Measles CPE 5, Rad51 HR inh -15, NPY Y1 blocker 1, NPY-Y1 PAM-ag -3, NPY-Y2 PAM-ag 12 and NPY Y2 blocker 2.
For N#Cc1ccccc1Cn1cc(C(=O)c2cccs2)c2ccccc21 the results were Measles CPE 5, Rad51 HR inh 1, NPY Y1 blocker 5, NPY-Y1 PAM-ag -30, NPY-Y2 PAM-ag 9 and NPY Y2 blocker 7.
